The structures appear in SMILES notation. Calls of active or inactive are those of the source. No cut-off for these calls is given here.

Data set [1] deals with T1, Neuronal acetylcholine receptor; alpha4/beta2 (Homo sapiens) (UniProt P17787+P43681). Briefly: Activity at human alpha4beta2 nAChR assessed as potentiation of nicotine-induced response by fluorescent Ca2+ flux assay. For orientation: A change in cytosolic calcium serves as a functional read-out for many receptors and channels.
The target of data set [2] is T1, Neuronal acetylcholine receptor; alpha4/beta2 (Homo sapiens). Briefly: Activity at human alpha4beta2 nAChR assessed as potentiation of nicotine-induced response by fluorescent Ca2+ flux assay relative to nicotine.
A short description of data set [3]: Clearance in Sprague-Dawley rat. Format: ADME, organism-based. The note with it: in vivo.
The target in data set [4] is Neuronal acetylcholine receptor; alpha4/beta2 (Rattus norvegicus) (UniProt P09483+P12390). Briefly: Displacement of [3H]cystisine from alpha4beta2 nAChR in rat cerebral cortical membrane at >=30 uM. It is filed as cell membranes.
Data set [5] addresses Neuronal acetylcholine receptor; alpha3/beta2 (Homo sapiens) (UniProt P17787+P32297). The data set can be described thus: Activity at human alpha3beta2 nAChR expressed in Xenopus oocytes assessed as potentiation of acetylcholine-induced response by patch-clamp electrophysiology. The note with it: Oocyte. It is filed as cell-based.
Data set [6] is described as follows: Ratio of drug level in brain to plasma in Sprague-Dawley rat. Format: ADME, organism-based. The note with it: brain and plasma.
The target of data set [7] is Neuronal acetylcholine receptor; alpha3/beta4 (Homo sapiens) (UniProt P30926+P32297). Briefly: Activity at human alpha3beta4 nAChR expressed in Xenopus oocytes assessed as potentiation of acetylcholine-induced response by patch-clamp electrophysiology. It is filed as cell-based. The note with it: Oocyte.
The test system of a further data set is LLC-PK1. The data set can be described thus: Efflux ratio of permeability from […] in human MDR1 transfected pig LLC-PK1 cells at 5 uM after 2 hrs. Format: ADME, cell-based, Sus scrofa. The note with it: llc-pk1, 2 h. In short, it runs like this: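 MDR1-LLC-PK1 cells were seeded at 200,000 cells/well on membrane filters. Transport was run manually on day 5 after plating, in both A-to-B and B-to-A directions, in the presence of 0.1% bovine serum albumin.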

The nature of data set [8]: Metabolic stability in rat liver microsomes. It is filed as ADME, Microsome. The note with it: read-out: Stability. Background: Microsomes from liver hold many membrane-bound enzymes, among them those of drug oxidation.
A short description of data set [9]: Metabolic stability in human liver microsomes. Format: ADME, Microsome. The note with it: read-out: Stability.

For `Cc1ccc(NC(=O)O[C@@H](Cn2nc(C(C)C)cc2C(C)C)C(C)C)cc1`, the EC12 in [1] was 0.13 µM. The Efficacy in data set [2] stood at 59%.
On to `Cc1ccccc1NC(=O)O[C@@H](Cn1nc(C(C)C)cc1C(C)C)C(C)C`, for which, in data set [1], the EC12 was above 100 µM. The Efficacy in [2] was 9%.
The like results for `CC(C)c1cc(C(C)C)n(CC(OC(=O)Nc2ccc(F)cc2F)C(C)(C)C)n1` (racemic) were, in that order, 3.7 µM and 11%.
For the compound `CCc1cc(C(F)(F)F)nn1C[C@H](OC(=O)Nc1ccc(F)cc1F)C(C)C`, in data set [1], the EC12 stood at 0.21 µM. The Efficacy in [2] came to 50%.
As a reminder, the clearance is the volume of plasma or blood freed of the substance per unit of time. Read a high clearance as a high capacity for elimination. On to `CCOc1ccc(NC(=O)O[C@@H](Cn2nc(C(C)C)cc2C(C)C)C(C)C)cc1`, for which, in [3], the clearance is 1.8 L/h/kg. In data set [1], the EC12 was 0.11 µM. In [2], the Efficacy is 100%. In addition, the outcome in data set [4] was inactive.
A word on the Kp: it is tissue or fluid exposure divided by exposure in the circulation. Consider `CC(C)c1cc(C(C)C)n(C[C@H](NC(=O)Nc2ccc(F)cc2F)C(C)C)n1`, for which the clearance in data set [3] was 3 L/h/kg. Moreover, the values for the EC12 in data set [5], in data set [1] and in data set [7] were above 100 µM, 0.31 µM and above 100 µM, respectively. The Efficacy in data set [2] stood at 25%. Also, the Kp in data set [6] came to 1. Besides, the Ratio with LLC-PK1 is 1.1.
For `CC(C)c1cc(C(C)C)n([C@@H]2CCC[C@H]2OC(=O)Nc2ccc(F)cc2F)n1`, the EC12 in data set [1] was 0.25 µM. Also, the Efficacy in data set [2] was 73%.
As to `CC(C)c1cc(C(C)C)n(CC(OC(=O)Nc2ccccc2)C(C)C)n1` (racemic), the EC12 in [1] is 0.38 µM. Also, the Efficacy in data set [2] was determined as 18%.
As to `CC[C@H](Cn1nc(C(F)(F)F)cc1C1CCCCC1)OC(=O)Nc1ccc(F)cc1F`, the EC12 in [1] was found to be 0.38 µM. In addition, the Efficacy in [2] was determined as 88%.
`CC(C)c1cc(C(C)C)n(C[C@@H](NC(=O)Nc2ccc(F)cc2F)C(C)C)n1`: in [1], the EC12 is above 10 µM. In data set [2], the Efficacy worked out at 19%.
The like results for `CC(C)c1cc(C(C)C)n(C[C@H](OC(=O)NC2CCCCC2)C(C)C)n1` were, in that order, 2.7 µM and 13%.
As to `CC[C@H](Cn1nc(C)cc1C)OC(=O)Nc1ccc(F)cc1F`, the EC12 in data set [1] turned out to be 1.18 µM. Also, the Efficacy in data set [2] was 15%.
On to `CC(C)c1cc(C(C)C)n(C[C@H](OC(=O)Nc2ccc(Cl)cc2)C(C)C)n1`, for which the EC12 in data set [1] was determined as 0.33 µM. Further, the Efficacy in data set [2] stood at 91%.
As to `CCCOc1ccc(NC(=O)O[C@@H](Cn2nc(C(C)C)cc2C(C)C)C(C)C)cc1`, the EC12 in data set [1] was found to be 0.33 µM. Moreover, the Efficacy in data set [2] came out at 107%.
The compound `CC[C@H](Cn1nc(C(F)(F)F)cc1C1CCCC1)OC(=O)Nc1ccc(F)cc1F` showed a clearance in [3] of 4.23 L/h/kg. In [1], the EC12 was determined as 0.57 µM. Also, in data set [2], the Efficacy worked out at 95%.
Take `CC(C)c1cc(C(C)C)n([C@@H](C)[C@@H](C)OC(=O)Nc2ccc(F)cc2F)n1` (racemic): the EC12 in data set [1] was above 100 µM. For the same compound, the Efficacy in [2] amounted to 10%.
In data set [3], `CC(C)c1cc(C(C)C)n(C[C@H](OC(=O)Nc2ccc(F)cc2F)C(C)C)n1` showed a clearance of 4.9 L/h/kg. Further, the EC12 in data set [5] was above 100 µM; in data set [1] it was 0.25 µM; in data set [7], above 100 µM. In addition, the Efficacy in data set [2] was 76%. Further, in data set [6], the Kp was determined as 1. For the same compound, the microsomal CLint was above 399 µL/min/mg in data set [8] and 644 µL/min/mg in data set [9]. Moreover, in the data set on LLC-PK1, the Ratio is recorded as 1.1.
For the compound `CC(C)c1cc(C(C)C)n(C[C@H](OC(=O)Nc2ccc(Oc3ccccc3)cc2)C(C)C)n1`, in [1], the EC12 is 0.34 µM. The Efficacy in [2] came to 89%.
Regarding `CC[C@H](Cn1ccc(C(F)(F)F)n1)OC(=O)Nc1ccc(F)cc1F`, in [1], the EC12 amounted to 0.89 µM. For the same compound, the Efficacy in data set [2] is 15%.
The like results for `Cc1cccc(NC(=O)O[C@@H](Cn2nc(C(C)C)cc2C(C)C)C(C)C)c1` were, in that order, 0.9 µM and 25%.
Turning to `CC(C)c1cc(C(C)C)n(C[C@@H](OC(=O)Nc2ccc(F)cc2F)C(C)C)n1`, the EC12 in [1] was above 50 µM. The Efficacy in [2] came out at 9%.
On to `CC(C)c1cc(C(C)C)n([C@H](C)[C@@H](C)OC(=O)Nc2ccc(F)cc2F)n1` (racemic), for which, in data set [1], the EC12 amounted to 1.3 µM. Moreover, the Efficacy in data set [2] stood at 12%.
The like results for `CC(C)c1cc(C(C)C)n(C[C@@H](C)OC(=O)Nc2ccc(F)cc2F)n1` were, in that order, 0.7 µM and 15%.
Regarding `CC[C@H](Cn1nc(C(F)(F)F)cc1C1CC1)OC(=O)Nc1ccc(F)cc1F`, the EC12 in [1] turned out to be 0.7 µM. The Efficacy in data set [2] is 54%.
In the case of `CC(C)c1cc(C(C)C)n(C[C@H](OC(=O)Nc2ccncc2)C(C)C)n1`, the EC12 in [1] was above 100 µM. Also, in data set [2], the Efficacy is 7%.
Take `CC[C@H](Cn1nc(C(F)(F)F)cc1C1CCNCC1)OC(=O)Nc1ccc(F)cc1F`: the EC12 in data set [1] was above 100 µM. In data set [2], the Efficacy is -3%.
On to `CC(C)c1cc(C(C)C)n(C[C@H](OC(=O)Nc2ccc(C(F)(F)F)cc2)C(C)C)n1`, for which the EC12 in data set [1] is 0.4 µM. In addition, in data set [2], the Efficacy was determined as 106%.
The like results for `CC[C@H](Cn1nc(C(F)(F)F)cc1C1CCCO1)OC(=O)Nc1ccc(F)cc1F` (some centres not stated) were, in that order, above 100 µM and 3%.
For the compound `CC(C)[C@H](Cn1nc(C(F)(F)F)cc1C(F)(F)F)OC(=O)Nc1ccc(F)cc1F`, the EC12 in [1] was 3.9 µM. Moreover, the Efficacy in data set [2] came to 16%.
As to `CC(C)c1cc(C(C)C)n(CC(OC(=O)Nc2ccsc2)C(C)C)n1` (racemic), in data set [1], the EC12 was 0.7 µM. In addition, the Efficacy in [2] was 12%.
Regarding `CC(C)[C@H](Cn1nccc1C(F)(F)F)OC(=O)Nc1ccc(F)cc1F`, the EC12 in data set [1] was found to be 2.1 µM. In [2], the Efficacy worked out at 30%.
Consider `CC(C)[C@H](Cn1cccn1)OC(=O)Nc1ccc(F)cc1F`, for which the EC12 in [1] was above 50 µM. The Efficacy in [2] was 6%.
Take `COc1ccc(NC(=O)O[C@@H](Cn2nc(C(C)C)cc2C(C)C)C(C)C)cc1`: the EC12 in data set [1] came out at 0.14 µM. Further, the Efficacy in data set [2] stood at 77%.
With `CC(C)[C@H](Cn1nc(C(F)(F)F)cc1-c1ccccc1)OC(=O)Nc1ccc(F)cc1F`, the EC12 in [1] turned out to be 2.4 µM. Also, the Efficacy in data set [2] worked out at 10%.
As for `CC[C@H](Cn1nc(C(C)C)cc1C(C)C)OC(=O)Nc1ccc(F)cc1F`, in data set [1], the EC12 is 0.38 µM. The Efficacy in data set [2] is 83%.
The like results for `CC[C@H](Cn1nc(C(F)(F)F)cc1C1=CCCC1)OC(=O)Nc1ccc(F)cc1F` were, in that order, 0.46 µM and 20%.

The values above are taken from ChEMBL document CHEMBL1152221, “Synthesis and activity of substituted carbamates as potentiators of the alpha4beta2 nicotinic acetylcholine receptor” (Bioorg Med Chem Lett, 2008).
